KCNQ1 inh: inhibitors of human KCNQ1 potassium channel; CHO-K1 KCNQ1, FluxOR thallium flux fluorescence; stronger effect = higher value; B-score at 10 µM; hit rate 1.3% among 310,000; AID 2642;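 active = compounds whose thallium flux B-score, printed positive for inhibition, exceeds three library SD while starting fluorescence stays within three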;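 note: channel opened by potassium depolarization with thallium stimulus after 20 min compound exposure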
KCNQ1 act: human KCNQ1 channel potentiation or activation. CHO-K1 KCNQ1, thallium flux FluxOR fluorescence; stronger effect = higher value. AID 2648. hit rate 0.35% among 310,000. B-score at 10 µM;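 active = fluorescence ratio B-score, a plate-corrected score, at least three library SD, with initial intensity B-score within 5 SD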
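Assay system: stable KCNQ1 CHO-K1 line; medium: assay buffer, equal DMSO in all wells; timing: 90 min dye loading and 20 min compound exposure, both at room temperature; technique: kinetic FluxOR thallium fluorescence, 10-s 1-Hz baseline, 110-s post-stimulus read; read-out basis: B score of baseline-normalized fluorescence ratio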
KCNK9 block: inhibitors of human KCNK9 two-pore domain potassium channel | HEK293 KCNK9, FluxOR thallium flux fluorescence; stronger effect = lower value | B-score at 10 µM | hit rate 1.2% among 310,000 | Q9NPC2;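 active = ratio B-score over 3 SD below the library mean, with starting fluorescence within 5 SD of its mean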;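 note: negative B-score means less thallium flux so channel inhibition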
Kir21 block: Kir2.1 (mouse) channel inhibition; B-score at 10 µM; hit rate 0.85% among 310,000; HEK293-Kir2.1, FluxOR thallium flux fluorescence; stronger effect = lower value; AID 1672; P35561;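 active = fluorescence ratio B-score at or below minus 3 SD of library scores, with starting-brightness B-score within 2 SD, cut at about -4.2 in these data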;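 note: channel flux triggered by added potassium and thallium sulfate stimulus; B-score of peak minus minimum fluorescence over baseline after thallium stimulus; more negative B-score means stronger Kir2.1 block with less thallium influx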
Target sequence (P35561 whole entry, looked up): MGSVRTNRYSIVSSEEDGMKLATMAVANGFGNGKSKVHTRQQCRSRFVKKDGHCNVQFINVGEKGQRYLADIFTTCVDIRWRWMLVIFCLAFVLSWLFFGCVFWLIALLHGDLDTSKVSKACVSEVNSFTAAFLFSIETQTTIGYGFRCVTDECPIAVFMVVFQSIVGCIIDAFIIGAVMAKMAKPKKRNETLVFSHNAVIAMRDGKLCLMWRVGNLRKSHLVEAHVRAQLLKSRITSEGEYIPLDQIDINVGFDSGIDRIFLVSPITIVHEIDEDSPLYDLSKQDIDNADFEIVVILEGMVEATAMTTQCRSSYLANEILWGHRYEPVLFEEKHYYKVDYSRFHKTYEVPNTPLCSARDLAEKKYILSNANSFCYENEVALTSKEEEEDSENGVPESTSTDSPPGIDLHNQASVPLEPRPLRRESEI
hERG rescue: hERG (human) protection from proarrhythmic block. Q12809. CHO-hERG, FluxOR thallium flux, dofetilide IC70 present. activation (rescue from dofetilide block), less the hit threshold, % at 10 µM. hit rate 0.51% among 310,000. AID 1511;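 active = activation above the mean of controls blocked by dofetilide plus 5 SD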;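 note: thallium influx through hERG after potassium depolarization seen as dye fluorescence rise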
KCNK3 inh: human KCNK3 channel inhibition, primary screen; O14649; CHO-KCNK3 thallium flux, FluxOR fluorescence; stronger effect = lower value; B-score at 10 µM; hit rate 0.84% among 340,000;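 active = B-score under library mean minus 4 SD, starting fluorescence ratio at most library mean plus 5 SD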;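 note: more negative B-score means stronger inhibition of thallium flux through KCNK3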
KCNK3 confirm: human KCNK3 channel inhibition, confirmation assay. shares compounds with KCNK3 inh. CHO-KCNK3 thallium flux, FluxOR fluorescence; 0% buffer, 100% carvedilol maximal block. ratio percent of control, % at 10 µM. hit rate 99% among 2,400. AID 651638;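 active = ratio percent of control, averaged over triplicates, above buffer control mean plus 5 SD, cut at about 64% in these data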;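 note: ratio is the fluorescence rise from min to max over baseline after thallium stimulus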
KCNK3 uninduced: KCNK3 inhibitor counter-screen hit in non-induced cells | shares compounds with KCNK3 inh | non-induced KCNK3 parental cells, FluxOR thallium flux; stronger effect = lower value | thallium flux ratio (lower = more inhibition) at 10 µM | hit rate 40% among 2,400 | AID 651747;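 active = thallium flux ratio, averaged over three wells, more than 5 SD below the buffer control mean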;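 note: host cells are CHO cells without KCNK3 induction; ratio is peak minus trough fluorescence over baseline then normalized to buffer controls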
* marks the source's active call; other numbers are inactive results; i = inactive; / = not tested or not shown. In the library only some 3.7% were active in any assay of this set; here they are far more common.

SMILES | KCNQ1 inh | KCNQ1 act | KCNK9 block | Kir21 block | hERG rescue | KCNK3 inh | KCNK3 confirm | KCNK3 uninduced
Cc1ccc(SCC(=O)OCC(=O)N(CC(C)C)c2c(N)n(Cc3ccccc3)c(=O)[nH]c2=O)cc1C | i | i | i | -0.78 | -13 | i | / | /
C=CS(=O)(=O)c1sc(Cl)c(N2CCOCC2)c1[N+](=O)[O-] | i | 11* | i | -9.5* | -1 | -9* | 125* | 0.12*
Nc1nc(SCc2ccccc2)cc(SCc2ccccc2)n1 | / | / | / | / | / | i | / | /
COc1ccc(OC)c(C(C(=O)NC2CCCCC2)N(C(=O)c2ccccn2)c2cccnc2)c1 (stereo not drawn) | i | i | i | -0.67 | -6 | i | / | /
CC1CN(c2nc3ccccc3nc2SCC(=O)Nc2ccc(F)cc2)CC(C)O1 (stereo not drawn) | i | i | i | 2.4 | -15 | -8.7* | 106* | 0.14*
CCCOP(=O)(OCCC)C(Nc1ccc(C(C)C)cc1)c1ccc([N+](=O)[O-])cc1 (stereo not drawn) | i | i | i | 1.2 | -16 | -8.8* | 118* | 0.16*
NCC(=O)NCC(=O)NC[C@H]1O[C@@H](n2cnc3c(N)ncnc32)[C@H](O)[C@@H]1O | / | / | / | / | / | i | / | /
CC(=O)c1cccc(NC(=O)c2ccc(N(Cc3ccccc3)S(C)(=O)=O)cc2)c1 | i | i | i | -0.67 | -13 | i | / | /
COc1ccc(C(C)=O)cc1CSc1nnc(Nc2ccc(C)cc2C)s1 | i | i | i | 0.16 | -11 | i | / | /
CCN1CCN(CCCNC(=O)c2ccc3c(c2)NC(=O)/C(=C\c2cccc(C)c2)S3)CC1 | i | i | i | -4.1 | -33 | i | / | /
Cc1ccccc1NC1c2ccccc2C(=O)N1Cc1ccco1 (stereo not drawn) | i | i | i | 2.7 | -13 | -10* | 119* | 0.15*
Cc1ccc(S(=O)(=O)N(CC(=O)NCCC2=CCCCC2)Cc2ccccc2F)cc1 | i | i | i | 0.62 | -9 | -9.4* | 116* | i
COc1ccc(OC)c(-c2csc(NC(=O)c3ccc4c(c3)OCO4)n2)c1 | i | i | i | -1.1 | -7 | -9.3* | 92* | i
Cc1cc(F)ccc1S(=O)(=O)NCC(c1ccc2c(c1)OCO2)N1CCOCC1 (stereo not drawn) | i | i | i | 0.2 | -15 | -11* | 70* | i
CCN(CC)c1ccc(S(=O)(=O)N(CC)CC)cc1NC(=O)C1CCCC1 | i | i | i | -0.21 | -11 | -9.4* | 97* | i
C=CCOC(=O)C1=C(C)NC(=O)NC1c1cn(-c2ccccc2)nc1-c1cccs1 (stereo not drawn) | i | i | i | 1.6 | -8 | -9.2* | 120* | 0.15*
O=C(c1cc2c(ccc3ccccc32)o1)N1CCCCC1 | i | i | i | 0.92 | -1 | -9.1* | 84* | i
CCN(CC)S(=O)(=O)c1cc(NC(=O)C(=O)c2c(-c3ccccc3)cc3ccccn23)ccc1C | i | i | i | -0.03 | -9 | -10* | 105* | i
Cc1ccc(C)c(NC(=S)NCc2ccc3[nH]c4c(c3c2)CCCC4)c1 | i | i | i | 0.01 | -7 | -13* | 120* | 0.14*
CCOC(=O)C1CCN(C(=O)COc2ccc(Br)cc2Br)CC1 | i | i | i | -2 | -14 | i | / | /
CCOc1ccc(NC(=S)N(CCN2CCOCC2)Cc2cc3cc4c(cc3[nH]c2=O)OCO4)cc1 | i | i | i | 1.4 | -11 | i | / | /
CNC(=S)Nc1ccc(C)cc1 | i | i | i | 1.2 | -5 | i | / | /
CC(C)CCN(C(=O)c1cc(=O)[nH]c2ccccc12)c1c(N)n(Cc2ccccc2)c(=O)[nH]c1=O | / | / | / | / | / | i | / | /
CC(C)(O)c1cc2ccc(C#Cc3ccsc3)cc2c(=O)o1 | / | / | / | / | / | i | / | /
CCOc1ccc(CN(C)c2nc(-c3cccnc3)nc3ccccc23)cc1OC | i | i | i | -0.26 | -7 | -16* | 104* | i
CCN1CCN(C(=O)c2cc3nc(-c4ccccc4)cc(C(F)(F)F)n3n2)CC1 | i | i | i | 0.37 | -6 | -8.7* | 0 | i
